In ChEMBL document CHEMBL1142519, “Synthesis and antiprotozoal activity of cationic 2-phenylbenzofurans” (J Med Chem, 2008):
Activity calls are given as the source filed them. The calls are words filed in the database; no cut-off is given here.

Assays:
[1] = test system: L6; experiment: Cytotoxicity against rat L6 cells; format: cell-based
How it was run: (§1)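 IC50 values in µM, each the average of duplicate determinations. Parasites were T. b. rhodesiense STIB900 and axenic amastigotes of L. donovani MHOM/SD/62/1S-CL2D. Cytotoxicity was run on rat L6 myoblast cells.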

[2] = test system: Trypanosoma brucei rhodesiense; experiment: Antitrypanosomal activity against Trypanosoma brucei rhodesiense STIB 900 bloodstream trypomastigotes; format: functional, organism-based; how it was run: as §1
[3] = Selectivity index, ratio of IC50 for rat L6 cells to IC50 for Trypanosoma brucei rhodesiense STIB 900; format: toxicity, cell-based; settings: read-out: Ratio IC50
How it was run: (§2)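 Ratio of the L6 rat myoblast cytotoxicity IC50 to the IC50 against the parasite named in the line. Each IC50 is the average of duplicate determinations.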

[4] = test system: Plasmodium falciparum; experiment: Antiplasmodial activity against chloroquine-resistant Plasmodium falciparum K1; format: functional, organism-based
How it was run: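 In vitro IC50 against chloroquine-resistant P. falciparum K1, reported as the average of duplicate determinations.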

[5] = Selectivity index, ratio of IC50 for rat L6 cells to IC50 for chloroquine-resistant Plasmodium falciparum K1; format: toxicity, cell-based; settings: read-out: Ratio IC50; how it was run: as §2
[6] = test system: Leishmania donovani; experiment: Antileishmanial activity against Leishmania donovani MHOM/SD/62/1S-CL2D axenic amastigotes; format: functional, organism-based; how it was run: as §1
[7] = Selectivity index, ratio of IC50 for rat L6 cells to IC50 for Leishmania donovani MHOM/SD/62/1S-CL2D; format: toxicity, cell-based; settings: read-out: Ratio IC50; how it was run: as §2
[8] = test system: Trypanosoma brucei rhodesiense; experiment: Antitrypanosomal activity against Trypanosoma brucei rhodesiense STIB 900 infected acute mouse model assessed as survival time at 5 mg/kg, ip administered daily for 4 days; format: functional; settings: route intraperitoneal
How it was run: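 STIB900 acute mouse model of T. b. rhodesiense infection, with intraperitoneal dosing. Read-out is the average days of survival of treated mice. Cures are counted as mice that survive and stay parasite-free for 60 days.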

[9] = test system: Trypanosoma brucei rhodesiense; experiment: Antitrypanosomal activity against Trypanosoma brucei rhodesiense STIB 900 infected acute mouse model assessed as cured mouse at 5 mg/kg, ip daily for 4 days; format: functional, organism-based; set-up: dose 5 mg/kg
How it was run: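 STIB900 acute mouse model of trypanosomiasis with intraperitoneal dosing. The regimens were daily for 4 days at 20, 5 or 1 mg/kg, or a single 10 mg/kg dose. A cure is a mouse that survives and is parasite-free for 60 days. Average days of survival are also recorded.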

Row | Compound | IC50 [1] [nM] | IC50 [2] [nM] | selectivity ratio [3] | IC50 [4] [nM] | selectivity ratio [5] | IC50 [6] [nM] | selectivity ratio [7] | Survival [8] [days] | Activity [9]
1 | c1cc(C2=NCCN2)cc(-c2cc3ccc(C4=NCCN4)cc3o2)c1 | 12800 | 333 | 38 | 205 | 62 | > 100000 | 0.1 |  | 
2 | COc1cc(C(=N)NC(C)C)ccc1-c1cc2cc(C(=N)NC(C)C)ccc2o1 | 98100 | 74 | 1330 | 20 | 4900 | 1500 | 67 | >39 | inactive
3 | N=C(N)c1cccc(-c2cc3ccc(C(=N)N)cc3o2)c1 | 131000 | 21 | 6240 | 4 | 32800 | 14000 | 9 | 33 | inactive
4 | c1ccc2[nH]c(-c3ccc4oc(-c5ccc(C6=NCCN6)cc5)cc4c3)nc2c1 | 6100 | 122 | 50 | 40 | 153 | 5700 | 1 | 11 | inactive
5 | COc1cc(C(=N)NC(C)C)ccc1-c1cc2ccc(C(=N)NC(C)C)cc2o1 | > 181000 | 54 | > 3350 | 206 | > 879 | 32000 | > 6 | >38 | 
6 | C[C@@H]1CC[C@H]2[C@@H](C)C(=O)O[C@@H]3O[C@@]4(C)CC[C@@H]1[C@]32OO4 [ARTEMISININ] |  |  |  |  | 75000 |  |  |  | 
7 | CC(C)NC(=N)c1cccc(-c2cc3ccc(C(=N)NC(C)C)cc3o2)c1 | > 200000 | 534 | > 375 | 59 | > 3390 | 24000 | > 8 |  | 
8 | N=C(N)c1ccc(-c2cc3ccc(C(=N)N)cc3o2)c(O)c1 | > 221000 | 4 | > 55200 | 70 | > 3160 | 29000 | > 8 | >39 | 
9 | COc1ccc(C(=N)NC(C)C)cc1-c1cc2ccc(C(=N)NC(C)C)cc2o1 | > 175000 | 929 | > 188 | 293 | > 597 | 54000 | > 3 |  | 
10 | COc1ccc(C2=NCCN2)cc1-c1cc2ccc(C3=NCCN3)cc2o1 | 11100 | 17 | 653 | 74 | 150 | 34000 | 0.3 | 25 | inactive
11 | Oc1cc(C2=NCCN2)ccc1-c1cc2cc(C3=NCCN3)cc(O)c2o1 | > 193000 | 10 | > 19300 | 30 | > 6430 | 16000 | > 12 | >21 | inactive
12 | COc1ccc(C(=N)N)cc1-c1cc2ccc(C(=N)N)cc2o1 | 128000 | 11 | 11600 | 18 | 7110 | 3600 | 36 | >48 | 
13 | CC(C)NC(=N)c1ccc(O)c(-c2cc3cc(C(=N)NC(C)C)ccc3o2)c1 | > 180000 | 1000 | > 179 | 516 | > 349 | 40000 | > 5 |  | 
14 | c1cc(C2=NCCN2)cc(-c2cc3cc(C4=NCCN4)ccc3o2)c1 | 33900 | 78 | 435 | 76 | 446 | 24000 | 1.5 |  | 
15 | N=C(N)c1cccc(-c2cc3cc(C(=N)N)ccc3o2)c1 | 21200 | 24 | 883 | 19 | 1120 | 5800 | 4 |  | 
16 | c1ccc2[nH]c(-c3ccc(-c4cc5cc(C6=NCCN6)ccc5o4)cc3)nc2c1 | 59300 | 228 | 260 | 61 | 972 | > 100000 | < 0.6 |  | 
17 | Oc1ccc(C2=NCCN2)cc1-c1cc2cc(C3=NCCN3)ccc2o1 | > 199000 | 227 | > 877 | 23 | > 8650 | 57000 | 4 |  | 
